Results as given in ChEMBL document CHEMBL1926645, “Synthesis and biological evaluation of (4H-1,2,4-triazol-4-yl)isoquinoline derivatives as selective glycine transporter 1 inhibitors” (Bioorg Med Chem, 2012).
Values after ≈ are worked out from the molar mass of the structure shown.

Legend:
[1] = target: T1, Sodium- and chloride-dependent glycine transporter 1 (Rattus norvegicus, UniProt P28572); test: Displacement of [3H]glycine from rat GlyT1 expressed in rat C6 cells after 30 mins by scintillation counting; assay type: cell-based
T1 sequence (P28572 whole entry): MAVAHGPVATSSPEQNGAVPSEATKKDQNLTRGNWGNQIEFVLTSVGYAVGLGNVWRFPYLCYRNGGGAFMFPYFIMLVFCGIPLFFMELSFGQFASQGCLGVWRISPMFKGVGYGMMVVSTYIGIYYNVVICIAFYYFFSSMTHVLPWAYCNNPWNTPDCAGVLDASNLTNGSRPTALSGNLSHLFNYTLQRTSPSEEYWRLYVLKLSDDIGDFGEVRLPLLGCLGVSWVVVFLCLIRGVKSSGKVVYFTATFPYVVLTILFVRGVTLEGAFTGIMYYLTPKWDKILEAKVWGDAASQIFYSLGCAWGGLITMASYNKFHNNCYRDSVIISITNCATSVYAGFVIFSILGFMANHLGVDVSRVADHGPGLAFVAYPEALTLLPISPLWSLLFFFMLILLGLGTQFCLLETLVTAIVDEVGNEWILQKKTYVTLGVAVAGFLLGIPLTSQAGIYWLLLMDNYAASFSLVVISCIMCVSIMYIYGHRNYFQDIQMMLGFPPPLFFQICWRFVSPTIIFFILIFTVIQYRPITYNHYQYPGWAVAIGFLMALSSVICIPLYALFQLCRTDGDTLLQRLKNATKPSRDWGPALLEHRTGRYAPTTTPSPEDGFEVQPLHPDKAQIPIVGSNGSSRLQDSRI
How it was run: (§1)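 Rat GlyT1-expressing C6 cells grown in D-MEM/10% FCS, 37 °C, 5% CO2, plated 2 days ahead. Cells washed, then preincubated 30 min with compound in HEPES buffer pH 7.4 (NaCl, KCl, MgCl2, CaCl2, glucose, L-alanine). Uptake started with [3H]glycine, 10 min at 37 °C. Nonspecific uptake defined with 3 mmol/L sarcosine. Cells washed with ice-cold PBS, lysed in 0.1 mol/L NaOH, scintillation counted; mean ± SEM of three independent experiments.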

[2] = target: T2, Sodium- and chloride-dependent glycine transporter 2 (Rattus norvegicus, UniProt P58295); test: Displacement of [3H]glycine from Wistar rat brain GlyT2 after 10 mins by scintillation counting
T2 sequence (P58295 whole entry): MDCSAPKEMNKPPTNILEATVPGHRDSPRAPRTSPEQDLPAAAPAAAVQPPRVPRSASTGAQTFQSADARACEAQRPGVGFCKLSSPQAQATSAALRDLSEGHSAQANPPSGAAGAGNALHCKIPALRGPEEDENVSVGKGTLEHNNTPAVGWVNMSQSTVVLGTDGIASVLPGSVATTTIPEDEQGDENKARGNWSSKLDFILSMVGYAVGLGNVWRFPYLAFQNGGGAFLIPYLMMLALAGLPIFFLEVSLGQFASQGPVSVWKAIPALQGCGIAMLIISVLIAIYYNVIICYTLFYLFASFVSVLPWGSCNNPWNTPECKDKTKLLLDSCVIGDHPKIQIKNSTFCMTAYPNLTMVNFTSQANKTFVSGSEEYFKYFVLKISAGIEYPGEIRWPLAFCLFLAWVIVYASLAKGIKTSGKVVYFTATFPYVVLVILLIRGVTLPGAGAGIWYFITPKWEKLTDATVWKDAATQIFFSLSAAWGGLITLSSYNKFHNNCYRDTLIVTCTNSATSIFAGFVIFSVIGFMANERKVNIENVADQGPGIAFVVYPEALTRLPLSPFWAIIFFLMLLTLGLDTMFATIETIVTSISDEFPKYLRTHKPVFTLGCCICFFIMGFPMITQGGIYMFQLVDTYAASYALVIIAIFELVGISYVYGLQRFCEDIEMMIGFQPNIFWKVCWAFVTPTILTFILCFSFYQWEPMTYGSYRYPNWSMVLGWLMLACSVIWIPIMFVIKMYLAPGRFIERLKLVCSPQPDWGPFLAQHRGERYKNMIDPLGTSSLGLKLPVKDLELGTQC
How it was run: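 Primary brainstem cells from Wistar rat fetuses (E17) were papain-dispersed, plated on poly-L-lysine, and cultured 14–21 days. The assay buffer, pH 7.4, contained 3 mmol/L sarcosine; wells were preincubated 10 min at 37 °C. Compound was added with ~0.3 µM [3H]glycine for 10 min at 37 °C, followed by four ice-cold washes, NaOH lysis and scintillation counting. Specific uptake was defined with 3 mmol/L glycine; mean ± SEM of three independent experiments.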

[3] = Aqueous solubility of the compound at pH 1.2; assay type: physicochemical
How it was run: (§2)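 Compound suspension held at 25 °C for 20 h; precipitate removed by filtration and dissolved concentration in filtrate measured by HPLC.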

[4] = Aqueous solubility of the compound at pH 6.8; assay type: physicochemical; how it was run: as §2
Rattus norvegicus = species on record: Rattus norvegicus; test: Selectivity ratio of IC50 for rat GlyT2 to IC50 for rat GlyT1
[5] = target: T3, Sodium- and chloride-dependent glycine transporter 1 (Rattus norvegicus) (UniProt P28572); test: Displacement of [3H]glycine from rat GlyT1 expressed in rat C6 cells at 10 uM after 30 mins by scintillation counting; assay type: cell-based; how it was run: as §1
T3 sequence (whole entry): T1 sequence (P28572 whole entry)

Mus musculus = test: Antipsychotic activity in ICR mouse assessed as inhibition of (+)-HA966-induced hyperlocomotion at 10 mg/kg, ip administered 20 mins prior (+)-HA966] challenge measured every 90 mins; assay type: functional; conditions: route intraperitoneal
How it was run: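 Mice, 16 per group, pretreated with reserpine 10 mg/kg ip 19 h and α-methyl-para-tyrosine methyl ester 250 mg/kg ip 30 min before bilateral intracerebroventricular (+)-HA966 80 µg/mouse; ACSF+vehicle controls. Locomotor activity integrated over 90 min immediately after (+)-HA966. Percent inhibition = 100 × [(HA966+vehicle − ACSF+vehicle) − (HA966+compound − ACSF+vehicle)] / (HA966+vehicle − ACSF+vehicle).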

Row | SMILES | IC50 [1] [µM] | solubility [3] [µM] | solubility [4] [µM] | further results
1 | CCc1nnc(-c2ccc(-c3ccccc3)cc2)n1-c1cccc2cn[nH]c12 | 5.6 |  |  | 
2 | CCc1nnc(-c2ccc(-c3ccccc3)cc2)n1Cc1ccncc1 | > 10 |  |  | inhibition [5]: 15%
3 | CCc1nnc(-c2ccc(-c3ccccc3)cc2)n1-c1ccccc1F |  | 96 (≈ 33 µg/mL) | < 1 | Ratio IC50 (Rattus norvegicus): 1
4 | CCc1nnc(-c2ccc(-c3ccccc3)cc2)n1-c1ccnc2ccccc12 | 1.7 |  |  | 
5 | CCc1nnc(-c2ccc(-c3ccccc3)cc2)n1-c1cccc2ccncc12 | 0.8 | > 100 | 11 (≈ 4.14 µg/mL) | IC50 [2]: 4.2 µM; Ratio IC50 (Rattus norvegicus): 5.3
6 | CCc1nnc(-c2ccc(-c3ccccc3)cc2)n1C(C)c1ccncc1 (stereo unspecified) | > 10 |  |  | inhibition [5]: 36%
7 | CCc1nnc(-c2ccc(-c3ccccc3)cc2)n1-c1cccc2ccn(C)c12 | 3 |  |  | 
8 | CCc1nnc(-c2ccc(-c3ccccc3)cc2)n1-c1cccc2c1CCNC2 | > 10 |  |  | inhibition [5]: 25%
9 | CCc1nnc(-c2ccc(-c3ccccc3)cc2)n1-c1cccc2c[n+]([O-])ccc12 | > 10 |  |  | inhibition [5]: 28%
10 | CCc1nnc(-c2ccc(-c3ccccc3)cc2)n1-c1cccc2ncccc12 | 0.82 | > 100 | 9 (≈ 3.39 µg/mL) | IC50 [2]: 2.7 µM; Ratio IC50 (Rattus norvegicus): 3.3
11 | CCc1nnc(-c2ccc(-c3ccccc3)cc2)n1-c1cccc2cc[nH]c12 | 22 |  |  | 
12 | CCc1nnc(-c2ccc(-c3ccccc3)cc2)n1-c1nccc2ccccc12 | 1.4 |  |  | 

The next lines start with results.

Row | IC50 [1] [µM] | solubility [3] [µM] | solubility [4] [µM] | SMILES | further results
13 | 0.3 | > 100 | 23 (≈ 8.66 µg/mL) | CCc1nnc(-c2ccc(-c3ccccc3)cc2)n1-c1cccc2cccnc12 | IC50 [2]: 0.38 µM; Ratio IC50 (Rattus norvegicus): 1.3
14 |  | > 100 | 5 (≈ 1.88 µg/mL) | CCc1nnc(-c2ccc(-c3ccccc3)cc2)n1-c1cccc2cnccc12 | 
15 | > 10 |  |  | CCc1nnc(-c2ccc(-c3ccccc3)cc2)n1-c1cccc2c(=O)[nH]ccc12 | inhibition [5]: 16%
16 |  | 5 (≈ 1.79 µg/mL) | < 1 | CC(C)c1nnc(-c2ccc(-c3ccccc3)cc2)n1-c1ccccc1F | inhibition in vivo at 10 mg/kg (Mus musculus): 70%
17 | 2.8 |  |  | CCc1nnc(-c2ccc(-c3ccccc3)cc2)n1-c1cccc2[nH]ncc12 | 
18 | 3.7 |  |  | CCc1nnc(-c2ccc(-c3ccccc3)cc2)n1-c1cncc2ccccc12 | 
19 | 7.5 |  |  | CCc1nnc(-c2ccc(-c3ccccc3)cc2)n1-c1cccc2nc[nH]c12 | 
